Square brackets hold non-standard residues; d marks the D form. Peptide text beside a SMILES is read from it. * marks the point of attachment. X1 = C=CCc1ccc(-c2cc(Nc3ccc(CN)cc3)c3cccc(C(=O)*)c3n2)cc1; X2 = C=CCc1ccc(-c2cc(Nc3ccccc3)c3cccc(C(=O)*)c3n2)cc1; AllylGly = C=CC[C@H](N)C(=O)O; Dap = NC[C@H](N)C(=O)O
Tests used:
[1] = Displacement of thiazole orange from RNA A by fluorescent intercalator displacement assay
Summary of the method: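 Pre-formed complex of RNA A (100 nM) with thiazole orange (50 nM), in 50 mM Bis-Tris·HCl pH 7.0, 100 mM NaCl, 10 mM MgCl2, 15 min. Added to a peptide titration and held ~15 min at 25 °C. Fluorescence read at ex 485 / em 535 nm, minus dye-only background. […] Three independent runs, mean ± SD.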

RNA A (synthetic) = experiment: Binding affinity to RNA A by quantitative ribonuclease V1 footprinting assay

SMILES: NCCCC[C@H]1NC(=O)[C@H](Cc2ccccc2)NC(=O)[C@H](CN)NC(=O)c2cccc3c(Nc4ccc(CN)cc4)cc(nc23)-c2ccc(cc2)C/C=C/C[C@@H](C(N)=O)NC1=O
- Kd [1]: 2.7 µM
- Binding affinity (RNA A (synthetic)): 2.3 µM

SMILES: C=CCc1ccc(-c2cc(Nc3ccccc3)c3cccc(C(=O)N[C@@H](CCCNC(=N)N)C(=O)N[C@@H](CC(C)C)C(=O)N[C@@H](CC(C)C)C(=O)N[C@@H](CC=C)C(N)=O)c3n2)cc1
- Kd [1]: > 30 µM

SMILES: NCCCC[C@H]1NC(=O)[C@@H](Cc2ccccc2)NC(=O)[C@H](CN)NC(=O)c2cccc3c(Nc4ccc(CN)cc4)cc(nc23)-c2ccc(cc2)C/C=C/C[C@@H](C(N)=O)NC1=O
- Kd [1]: 4.4 µM
- Binding affinity (RNA A (synthetic)): 8.6 µM

SMILES: CC(C)C[C@@H]1NC(=O)[C@H](CCCNC(=N)N)NC(=O)c2cccc3c(Nc4ccccc4)cc(nc23)-c2ccc(cc2)C/C=C/C[C@@H](C(N)=O)NC(=O)[C@H](CC(N)=O)NC1=O
- Kd [1]: 6.2 µM

SMILES: NCCCC[C@@H]1NC(=O)[C@H](CN)NC(=O)c2cccc3c(Nc4ccc(CN)cc4)cc(nc23)-c2ccc(cc2)C/C=C/C[C@@H](C(N)=O)NC(=O)CNC1=O
- Kd [1]: 0.22 µM
- Binding affinity (RNA A (synthetic)): 0.05 µM

SMILES: N=C(N)NCCC[C@@H]1NC(=O)c2cccc3c(Nc4ccccc4)cc(nc23)-c2ccc(cc2)C/C=C/C[C@@H](C(N)=O)NC1=O
- Kd [1]: 3.6 µM

SMILES: C=CCc1ccc(-c2cc(Nc3ccccc3)c3cccc(C(=O)N[C@@H](CCCNC(=N)N)C(=O)N[C@@H](CC(N)=O)C(=O)N[C@@H](CC(N)=O)C(=O)N[C@@H](CC=C)C(N)=O)c3n2)cc1 (X2-RNN[AllylGly]-NH2)
- Kd [1]: 14.2 µM

SMILES: CC(C)C[C@H]1NC(=O)[C@H](CCCNC(=N)N)NC(=O)c2cccc3c(Nc4ccccc4)cc(nc23)-c2ccc(cc2)C/C=C/C[C@@H](C(N)=O)NC(=O)[C@@H](CC(C)C)NC1=O
- Kd [1]: 10.1 µM

SMILES: N=C(N)NCCC[C@@H]1NC(=O)c2cccc3c(Nc4ccccc4)cc(nc23)-c2ccc(cc2)C/C=C/C[C@@H](C(N)=O)NC(=O)CNC1=O
- Kd [1]: 3.9 µM

SMILES: N=C(N)NCCC[C@@H]1NC(=O)c2cccc3c(Nc4ccccc4)cc(nc23)-c2ccc(cc2)C/C=C/C[C@@H](C(N)=O)NC(=O)[C@@H](CC(N)=O)NC(=O)[C@@H](CC(N)=O)NC1=O
- Kd [1]: 13.4 µM

SMILES: C=CCc1ccc(-c2cc(Nc3ccc(CN)cc3)c3cccc(C(=O)N[C@@H](CN)C(=O)N[C@@H](CCCCN)C(=O)NCC(=O)N[C@@H](CC=C)C(N)=O)c3n2)cc1 (X1-[Dap]KG[AllylGly]-NH2)
- Kd [1]: 0.71 µM
- Binding affinity (RNA A (synthetic)): 0.33 µM

SMILES: CC(C)C[C@@H]1NC(=O)[C@H](CC(C)C)NC(=O)[C@H](CCCNC(=N)N)NC(=O)c2cccc3c(Nc4ccccc4)cc(nc23)-c2ccc(cc2)C/C=C/C[C@@H](C(N)=O)NC1=O
- Kd [1]: > 30 µM

SMILES: CC(C)[C@H](NC(=O)[C@H](CO)NC(=O)CCCN)C(=O)NCc1ccc(Nc2ccnc3c(C(=O)N[C@@H](CCCNC(=N)N)C(N)=O)cccc23)cc1
- Kd [1]: 13.2 µM
- Binding affinity (RNA A (synthetic)): 3.3 µM

SMILES: NC[C@@H]1O[C@H](O[C@H]2[C@@H](O)[C@H](O[C@H]3[C@@H](O)[C@H](N)C[C@H](N)[C@H]3O[C@H]3O[C@H](CN)[C@@H](O)[C@H](O)[C@H]3N)O[C@@H]2CO)[C@H](N)[C@@H](O)[C@@H]1O
- Kd [1]: > 60 µM

SMILES: CC(C)C[C@@H]1NC(=O)[C@H](CC(N)=O)NC(=O)[C@H](CCCNC(=N)N)NC(=O)c2cccc3c(Nc4ccccc4)cc(nc23)-c2ccc(cc2)C/C=C/C[C@@H](C(N)=O)NC1=O
- Kd [1]: 18.9 µM

SMILES: NC[C@H]1O[C@H](O[C@H]2[C@H](O)[C@@H](O[C@H]3O[C@H](CO)[C@@H](O)[C@H](N)[C@H]3O)[C@H](N)C[C@@H]2N)[C@H](O)[C@@H](O)[C@@H]1O [KANAMYCIN]
- Kd [1]: > 100 µM

SMILES: C=CCc1ccc(-c2cc(Nc3ccccc3)c3cccc(C(=O)N[C@@H](CCCNC(=N)N)C(=O)N[C@H](CC(C)C)C(=O)N[C@H](CC(C)C)C(=O)N[C@@H](CC=C)C(N)=O)c3n2)cc1
- Kd [1]: > 30 µM

SMILES: N=C(N)NCCC[C@@H]1NC(=O)c2cccc3c(Nc4ccccc4)cc(nc23)-c2ccc(cc2)C/C=C/C[C@@H](C(N)=O)NC(=O)[C@H](CC(N)=O)NC(=O)[C@H](CC(N)=O)NC1=O
- Kd [1]: 1.4 µM

SMILES: N=C(N)NCCC[C@@H]1NC(=O)c2cccc3c(Nc4ccccc4)cc(nc23)-c2ccc(cc2)C/C=C/C[C@@H](C(N)=O)NC(=O)CNC(=O)[C@H](CCCCN)NC1=O
- Kd [1]: 0.35 µM

SMILES: NCCCC[C@H]1NC(=O)CNC(=O)[C@H](CN)NC(=O)c2cccc3c(Nc4ccc(CN)cc4)cc(nc23)-c2ccc(cc2)C/C=C/C[C@@H](C(N)=O)NC1=O
- Activity [1]: 96%
- Kd [1]: 0.6 µM
- Binding affinity (RNA A (synthetic)): 0.27 µM
